Key:
[1] = folding enthalpy; higher = less favourable; fluorescence melt of hairpins on a sequencing array, two-state fit; details: sodium 0.088 M
Method in brief: (§1)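 Bootstrapped two-state fits yielded melting temperature and folding enthalpy for library hairpins. Cy3 fluorescence, with annealed Cy3 and quencher oligos, was imaged on a sequenced MiSeq flow cell in 50 mM Na-HEPES pH 8.0, 25 mM NaCl in 2.5 °C steps up to 60 °C, and normalised to pre-quench Cy3 and to control constructs. Four replicates were combined by inverse variance, and fitted temperatures were raised by 9.35 °C to match UV melts.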

[2] = melting temperature; fluorescence melt of hairpins on a sequencing array, two-state fit, raised by 9.35 °C to match UV melts; details: sodium 0.088 M
Method in brief: as §1

Sequence | folding enthalpy [1] [kJ/mol] | Tm [2] [°C]
GCCTTCGAAAGAACGGC ((((((....))).))) | -122 | 48.2
GCCTTGCGAAAGCACTGC ((..(((....)))..)) | -35.9 | 40.3
GCCTTGCGAAAGCCCGGC (((..((....))..))) | -97.2 | 41.8
GCCTTGCGAAAGCGATGC ((.(.((....)).).)) | -47.4 | 47.4
GCCTTGCGAAAGCTAAGC ((.(.((....)).).)) | -39.2 | 45.8
GCCTTGGGAAACCAAGAC (.(((((....))))).) | -80.8 | 38.7
GCCTTGGGAAACTGAGGC ((((..(....)..)))) | -125 | 45.1
GCCTTTACGAAAGTAGGC (((..(((....)))))) | -120 | 43.5
GCCTTTCCGAAAGGAGGC (((..(((....)))))) | -83.1 | 44.6
GCCTTTGCGAAAGCAGGC (((..(((....)))))) | -87.4 | 50.3
GCCTTTGGAAACAAGGGC (((.(((....))).))) | -168 | 48.9
GCCTTTTCGAAAGAAGGC (((..(((....)))))) | -127 | 42.7
GCGAAAAATCGC ((((....)))) | -41.3 | 36.2
GCGAAAACGAAAGTTCGC (((..(((....)))))) | -127 | 51.6
GCGAAAATTCGC ((((....)))) | -77.9 | 47.8
GCGAAACTCGC ((((...)))) | -79.2 | 47.4
GCGAAAGAAATTTCGC ((((((....)))))) | -142 | 55
GCGAAAGCGAAAGCTCGC (((..(((....)))))) | -101 | 56.3
GCGAAAGGAAACTTCCGC (((.(((....))).))) | -114 | 42.5
GCGAAATATCGC ((((....)))) | -77.7 | 45.2
GCGAACGAAAGTTATCGC ((((((....)))..))) | -96.7 | 44.1
GCGAACGAAAGTTCCGC ((((((....))).))) | -125 | 54
GCGAACGGAAACGTTTGC ((.((((....)))).)) | -196 | 56.4
GCGAACTCTCGC ((((....)))) | -104 | 46.8

Sequence | folding enthalpy [1] [kJ/mol] | Tm [2] [°C]
GCGAACTGTCGC ((((....)))) | -89.4 | 45.5
GCGAACTTCGC ((((...)))) | -72.5 | 48.5
GCGAAGAAATTCGC (((((....))))) | -118 | 55.5
GCGAAGAGTCGC ((((....)))) | -49.5 | 48.4
GCGAAGATCGC ((((...)))) | -57.4 | 49.5
GCGAAGCCTCGC ((((....)))) | -36.9 | 50.6
GCGAAGCGAAAGCCACGC (((..((....))..))) | -35.7 | 42.5
GCGAAGCGAAAGCGTGGC ((.(.((....)).).)) | -43.8 | 47.3
GCGAAGCGAAAGCGTTGC ((.(.((....)).).)) | -52.1 | 47.7
GCGAAGCGAAAGCTACGC (((.(((....))).))) | -169 | 55
GCGAAGCGAAAGCTATGC ((..(((....)))..)) | -31.1 | 40.7
GCGAAGCGAAAGCTCGGC ((..(((....)))..)) | -34.7 | 43.5
GCGAAGCGAAAGCTCTGC ((..(((....)))..)) | -33.1 | 39.7
GCGAAGGCTCGC ((((....)))) | -60.3 | 46.9
GCGAAGTCGAAAGACCGC (((..(((....)))))) | -112 | 52.5
GCGAATAATCGC ((((....)))) | -58.7 | 46.2
GCGAATAGTCGC ((((....)))) | -72.9 | 44.7
GCGAATCCGAAAGGACGC (((..(((....)))))) | -109 | 48.7
GCGAATCTTCGC ((((....)))) | -117 | 52.8
GCGAATGTCGC ((((...)))) | -73.7 | 46.7
GCGACAACGAAAGTTCGC (((..(((....)))))) | -119 | 49.4
GCGACAAGTCGC ((((....)))) | -126 | 58
GCGACACCGAAAGGTCGC (((..(((....)))))) | -145 | 61.1
GCGACACGTCGC ((((....)))) | -118 | 61.4

Sequence | folding enthalpy [1] [kJ/mol] | Tm [2] [°C]
GCGACAGCGAAAGCTCGC (((..(((....)))))) | -61 | 46.7
GCGACAGGAAACTGCCGC (((.(((....))).))) | -194 | 55.9
GCGACATCTCGC ((((....)))) | -101 | 46.5
GCGACCGAAAGGTAACGC ((((((....)))..))) | -124 | 51.9
GCGACCGAAAGGTCACGC ((((((....)))..))) | -70.7 | 61.1
GCGACCGAAAGGTCCGC ((((((....))).))) | -77.4 | 66.4
GCGACCGAAAGGTGGCGC ((((((....)))..))) | -132 | 66.9
GCGACGACTCGC ((((....)))) | -71 | 45.8
GCGACGCCGAAAGGCCGC (((..(((....)))))) | -79.8 | 58.1
GCGACGCCTCGC ((((....)))) | -70.5 | 50.1
GCGACGCGAAAGCCCCGC (((..((....))..))) | -63.6 | 44.4
GCGACGCGAAAGCCGCGC (((..((....))..))) | -98.8 | 67.1
GCGACGCGAAAGCTGCGC (((..((....))..))) | -99.2 | 61.9
GCGACGCGAAAGCTTAGC ((.(.((....)).).)) | -104 | 48.9
GCGACGCTCGC ((((...)))) | -64.1 | 50
GCGACGGATCGC ((((....)))) | -62.2 | 46.8
GCGACGGGAAACCGCCGC (((.(((....))).))) | -189 | 64.2
GCGACGTATCGC ((((....)))) | -61.2 | 50.5
GCGACTACGAAAGTACGC (((..(((....)))))) | -108 | 42.5
GCGACTACTCGC ((((....)))) | -96.9 | 46.6
GCGACTCGAAAGAGCCGC (((.(((....))).))) | -197 | 60.2
GCGACTCTCGC ((((...)))) | -92.9 | 49.3
GCGACTCTTCGC ((((....)))) | -96.3 | 50.6
GCGACTGCTCGC ((((....)))) | -69 | 50.4

Sequence | folding enthalpy [1] [kJ/mol] | Tm [2] [°C]
GCGACTGGAAACAGTTGC ((.((((....)))).)) | -190 | 55.5
GCGACTTTTCGC ((((....)))) | -90.5 | 49
GCGAGAACGAAAGTTCGC (((..(((....)))))) | -62.7 | 55.4
GCGAGAACTCGC ((((....)))) | -115 | 54.9
GCGAGACTCGC ((((...)))) | -42.8 | 49
GCGAGATCGAAAGATCGC (((..(((....)))))) | -102 | 52.1
GCGAGCGAAAGCTACGC ((((((....))).))) | -75.1 | 62.6
GCGAGCGAAAGCTATCGC ((((((....)))..))) | -97.5 | 54.6
GCGAGCGAAAGCTCCGC ((((((....))).))) | -76.1 | 65.4
GCGAGCGAAAGCTGACGC ((((((....)))..))) | -103 | 51.1
GCGAGCGGAAACACCCGC (((.(.(....).).))) | -57.6 | 36.4
GCGAGCGGAAACACTCGC (((((.(....).))))) | -202 | 56.2
GCGAGCGGAAACGTTCGC ((((.((....)).)))) | -172 | 63.4
GCGAGCTCGAAAGAGCGC (((..(((....)))))) | -38.7 | 54.9
GCGAGGCGAAAGCATGGC ((.(.((....)).).)) | -68.7 | 49.3
GCGAGGCGAAAGCATTGC ((.(.((....)).).)) | -94.2 | 54.3
GCGAGGCGAAAGCCAAGC ((..(((....)))..)) | -85.6 | 69.2
GCGAGGCGAAAGCCCCGC (((.(((....))).))) | -111 | 68.5
GCGAGGCGAAAGCCCGGC ((..(((....)))..)) | -43.8 | 63.8
GCGAGGCGAAAGCGCCGC (((..((....))..))) | -52.4 | 63.8
GCGAGGCGAAAGCGTAGC ((.(.((....)).).)) | -64.5 | 51
GCGAGGCGAAAGCGTGGC ((.(.((....)).).)) | -63.8 | 48.9
GCGAGGCGAAAGCTGCGC (((..((....))..))) | -124 | 65.1
GCGAGGCGTCGC ((((....)))) | -61.7 | 56.6
